Measurements as given in PMC10439066 (Drugs in R&D, 2023).

Tests used:
BSEP (vesicle assay) = BSEP (vesicle assay) (Homo sapiens, UniProt O95342); assay: Transporter inhibition, vesicle assay; format: in vitro ADME; conditions: read-out: Inhibition characteristics in vitro IC50
serum androsterone = assay: AKRENDO1 pharmacodynamics; format: in vivo, human; conditions: completers
progesterone receptor = conditions: cited from earlier work
female rats = assay: Repeat-dose in vivo toxicity study, rat; parameters: species or system Wistar strain); conditions: up to highest tested dose of 70 mg/kg, 13 weeks, Bayer data on file
[1] = test system: adult premenopausal women with endometriosis-related pain symptoms; assay: AKRENDO1 phase IIa trial, adverse events; format: in vivo, human
In short: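 Randomized, placebo-controlled phase IIa trial in women ≥18 years with surgically or imaging-confirmed endometriosis who met defined pain criteria. Oral dosing: 3 mg OD, 10 mg OD, 30 mg OD, 30 mg BID, 60 mg BID, or placebo for 12 weeks. Visits at days 10, 28, 56 and 84 (±4 d), plus follow-up 2 weeks after end of treatment. Incidence of AEs, SAEs and TEAEs recorded.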

[2] = 60 mg BID; cited from earlier work
recombinant human AKR1C4 = biological target: T1, recombinant human AKR1C4 (Homo sapiens, UniProt P17516); assay: Related enzyme screen; format: biochemical; conditions: preclinical screen
T1 sequence (P17516 1-323): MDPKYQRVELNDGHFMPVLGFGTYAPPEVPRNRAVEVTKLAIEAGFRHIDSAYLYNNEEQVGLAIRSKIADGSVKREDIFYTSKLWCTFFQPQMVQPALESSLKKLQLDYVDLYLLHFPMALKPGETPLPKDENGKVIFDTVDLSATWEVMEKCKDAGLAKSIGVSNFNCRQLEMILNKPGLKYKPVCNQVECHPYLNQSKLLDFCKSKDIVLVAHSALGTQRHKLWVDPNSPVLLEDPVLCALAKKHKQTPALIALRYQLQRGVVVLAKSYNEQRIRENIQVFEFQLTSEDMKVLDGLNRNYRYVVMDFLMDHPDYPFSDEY

[3] = test system: healthy pre- and postmenopausal women; conditions: cited from earlier work
androgen receptor = conditions: cited from earlier work
[4] = AKRENDO1 population pharmacokinetic analysis; format: in vivo, human; conditions: 3 mg OD relative to all doses >3 mg; 95% confidence interval, 11–59; popPK model
estrogen receptor = conditions: cited from earlier work
endometriotic lesions = conditions: cited from earlier work
[5] = test system: 134 human targets including G protein-coupled and nuclear receptors, ion channels, transporters, and enzymes; assay: Specificity panel
AKR1C3 = biological target: T2, AKR1C3 (Homo sapiens, UniProt P42330); assay: AKR1C3 biochemical assay; conditions: in vitro
T2 sequence (P42330 1-323): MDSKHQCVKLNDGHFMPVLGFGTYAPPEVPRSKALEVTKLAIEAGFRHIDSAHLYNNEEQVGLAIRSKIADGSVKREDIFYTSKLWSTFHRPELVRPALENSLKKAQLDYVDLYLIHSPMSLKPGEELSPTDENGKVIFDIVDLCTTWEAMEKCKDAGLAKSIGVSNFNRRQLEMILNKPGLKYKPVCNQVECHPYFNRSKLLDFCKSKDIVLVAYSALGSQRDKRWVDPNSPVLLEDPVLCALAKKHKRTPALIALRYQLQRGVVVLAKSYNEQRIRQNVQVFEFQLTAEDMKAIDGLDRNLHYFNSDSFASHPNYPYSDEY

recombinant human AKR1C1 = biological target: T3, recombinant human AKR1C1 (Homo sapiens, UniProt Q04828); assay: Related enzyme screen; format: biochemical; conditions: preclinical screen
T3 sequence (Q04828 1-323): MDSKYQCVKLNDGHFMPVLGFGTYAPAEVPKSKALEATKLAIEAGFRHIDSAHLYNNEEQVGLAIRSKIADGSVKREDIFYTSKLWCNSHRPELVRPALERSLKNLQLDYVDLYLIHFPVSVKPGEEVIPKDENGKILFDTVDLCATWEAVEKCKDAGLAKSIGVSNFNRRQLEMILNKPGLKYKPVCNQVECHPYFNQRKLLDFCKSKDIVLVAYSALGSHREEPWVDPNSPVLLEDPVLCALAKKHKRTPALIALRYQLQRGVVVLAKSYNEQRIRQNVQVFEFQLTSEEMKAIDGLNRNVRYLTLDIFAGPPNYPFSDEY

Chain of BSEP (vesicle assay) (O95342 whole entry): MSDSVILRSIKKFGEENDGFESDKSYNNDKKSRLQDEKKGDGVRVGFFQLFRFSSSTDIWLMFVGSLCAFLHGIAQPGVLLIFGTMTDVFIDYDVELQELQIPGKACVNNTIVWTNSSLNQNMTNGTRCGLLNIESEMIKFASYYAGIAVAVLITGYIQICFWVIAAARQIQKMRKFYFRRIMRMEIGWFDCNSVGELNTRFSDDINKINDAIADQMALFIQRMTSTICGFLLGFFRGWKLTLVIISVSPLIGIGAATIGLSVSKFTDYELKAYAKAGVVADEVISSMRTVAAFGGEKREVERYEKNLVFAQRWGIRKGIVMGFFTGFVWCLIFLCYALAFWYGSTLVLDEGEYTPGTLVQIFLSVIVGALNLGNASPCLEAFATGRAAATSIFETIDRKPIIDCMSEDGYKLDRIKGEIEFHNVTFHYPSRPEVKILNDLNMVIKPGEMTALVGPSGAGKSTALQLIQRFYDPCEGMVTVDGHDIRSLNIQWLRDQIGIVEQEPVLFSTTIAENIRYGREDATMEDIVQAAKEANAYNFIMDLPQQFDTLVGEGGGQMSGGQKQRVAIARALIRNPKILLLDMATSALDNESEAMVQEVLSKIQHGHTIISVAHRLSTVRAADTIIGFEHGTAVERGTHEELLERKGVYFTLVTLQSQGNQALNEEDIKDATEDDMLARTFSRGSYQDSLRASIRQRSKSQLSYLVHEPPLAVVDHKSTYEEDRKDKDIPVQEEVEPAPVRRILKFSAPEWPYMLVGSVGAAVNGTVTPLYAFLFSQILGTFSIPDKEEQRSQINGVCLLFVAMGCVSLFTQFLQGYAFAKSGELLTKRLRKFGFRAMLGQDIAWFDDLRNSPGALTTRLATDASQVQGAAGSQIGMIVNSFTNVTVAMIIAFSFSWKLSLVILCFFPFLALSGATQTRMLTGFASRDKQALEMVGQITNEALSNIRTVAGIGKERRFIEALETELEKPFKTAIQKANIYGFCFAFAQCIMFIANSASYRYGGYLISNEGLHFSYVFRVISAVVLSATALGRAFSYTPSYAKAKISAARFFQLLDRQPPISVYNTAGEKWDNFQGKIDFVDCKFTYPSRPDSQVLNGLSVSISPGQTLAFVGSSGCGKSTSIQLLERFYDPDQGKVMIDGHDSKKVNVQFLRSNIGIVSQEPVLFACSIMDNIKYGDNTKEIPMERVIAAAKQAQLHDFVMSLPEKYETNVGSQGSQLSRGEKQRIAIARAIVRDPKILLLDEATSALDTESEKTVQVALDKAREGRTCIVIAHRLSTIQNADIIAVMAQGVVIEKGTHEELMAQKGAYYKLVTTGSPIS

## CN(CCC(=O)O)C(=O)c1ccc2c(c1)CC[C@@H]1[C@@H]2CC[C@]2(C)C(c3cncc(F)c3)=CC[C@@H]12 [BAY1128688]
BSEP (vesicle assay)
  IC50: 3.6 µM
Serum androsterone
  cyclicity of sex hormones: No changes
Serum androsterone; from visit 4 onwards, 12 weeks
  serum concentrations of androsterone: increased dose-dependently
Progesterone receptor
  agonism or antagonism: no relevant agonism or antagonism
Female rats
  hepatotoxicity: No hepatotoxicity was observed
[1]; 3 mg OD n = 11
  Any AE: 8 (72.7) Number (%)
  Any SAE: 1 (9.1) Number (%)
  Any TEAE: 5 (45.5) Number (%)
  Any TESAE: 1 (9.1) Number (%)
  Discontinuation due to TEAE: 0 Number (%)
  Discontinuation due to TESAE: 0 Number (%)
  Procedure-related TEAE: 0 Number (%)
  SAE related to procedure: 0 Number (%)
  Study-drug-related SAE: 0 Number (%)
  Study-drug-related TEAE: 4 (36.4) Number (%)
[1]; 10 mg OD
  participants with TEAEs: 32.3%
  participants with study-drug-related TEAEs: 9.7%
[1]; 10 mg OD n = 31
  Any AE: 16 (51.6) Number (%)
  Any SAE: 0 Number (%)
  Any TEAE: 10 (32.3) Number (%)
  Any TESAE: 0 Number (%)
  Discontinuation due to TEAE: 1 (3.2) Number (%)
  Discontinuation due to TESAE: 0 Number (%)
  Procedure-related TEAE: 0 Number (%)
  SAE related to procedure: 0 Number (%)
  Study-drug-related SAE: 0 Number (%)
  Study-drug-related TEAE: 3 (9.7) Number (%)
[1]; 30 mg BID n = 11
  Any AE: 7 (63.6) Number (%)
  Any SAE: 0 Number (%)
  Any TEAE: 6 (54.5) Number (%)
  Any TESAE: 0 Number (%)
  Discontinuation due to TEAE: 2 (18.2) Number (%)
  Discontinuation due to TESAE: 0 Number (%)
  Procedure-related TEAE: 0 Number (%)
  SAE related to procedure: 0 Number (%)
  Study-drug-related SAE: 0 Number (%)
  Study-drug-related TEAE: 2 (18.2) Number (%)
[1]; 30 mg OD
  participants with TEAEs: 90.0%
[1]; 30 mg OD n = 10
  Any AE: 9 (90.0) Number (%)
  Any SAE: 2 (20.0) Number (%)
  Any TEAE: 9 (90.0) Number (%)
  Any TESAE: 2 (20.0) Number (%)
  Discontinuation due to TEAE: 0 Number (%)
  Discontinuation due to TESAE: 0 Number (%)
  Procedure-related TEAE: 0 Number (%)
  SAE related to procedure: 0 Number (%)
  Study-drug-related SAE: 1 (10.0) Number (%)
  Study-drug-related TEAE: 4 (40.0) Number (%)
[1]; 60 mg BID
  participants with study-drug-related TEAEs: 51.9%
[1]; 60 mg BID n = 27
  Any AE: 23 (85.2) Number (%)
  Any SAE: 1 (3.7) Number (%)
  Any TEAE: 21 (77.8) Number (%)
  Any TESAE: 1 (3.7) Number (%)
  Discontinuation due to TEAE: 3 (11.1) Number (%)
  Discontinuation due to TESAE: 0 Number (%)
  Procedure-related TEAE: 2 (7.4) Number (%)
  SAE related to procedure: 0 Number (%)
  Study-drug-related SAE: 1 (3.7) Number (%)
  Study-drug-related TEAE: 14 (51.9) Number (%)
[2]
  total concentration in human plasma: approximately 10 µM
  unbound maximum steady-state concentration in human plasma: < 0.1 µM
Recombinant human AKR1C4
  activity against related enzyme: no relevant activity
[3]; 90 mg OD and 60 mg BID, 2 weeks
  increases in ALT or AST: no increases
[3]; exploratory evaluation of bile acids
  influence on bile acid metabolism: did not indicate any influence
[3]; healthy premenopausal women, up to 60 mg BID for 28 days
  ovarian cycles: normal ovarian cycles were maintained
[3]; multiple doses
  serum androsterone: dose-dependent increase
Androgen receptor
  agonism or antagonism: no relevant agonism or antagonism
[4]
  increase in relative bioavailability: 35%
Estrogen receptor
  agonism or antagonism: no relevant agonism or antagonism
Endometriotic lesions
  effect on endometriotic lesions compared with vehicle group: reduced endometriotic lesions
  ovarian cyclicity after treatment: remained unchanged
[5]
  interactions in specificity panel: no relevant interactions
AKR1C3
  IC50: < 0.002 µM
Recombinant human AKR1C1
  activity against related enzyme: no relevant activity
